From ChEMBL document CHEMBL3044849, “Synthesis and insecticidal activities of novel N-sulfenyl-N'-tert-butyl-N,N'-diacylhydrazines. 1. N-alkoxysulfenate derivatives” (2007)
Converted amounts (≈) assume the structure as drawn.

What was measured:
Format in all cases: functional
Mythimna separata [1] = assay: Stomach toxicity against fourth-instar larval stage of Mythimna separata (Oriental armyworm) in compound-pretreated corn leaves assessed as mortality at 10 mg/kg at 25+/-1 degC measured after 4 days
Mythimna separata [2] = assay: Stomach toxicity against fourth-instar larval stage of Mythimna separata (Oriental armyworm) in compound-pretreated corn leaves assessed as mortality at 50 mg/kg at 25+/-1 degC measured after 4 days
Mythimna separata [3] = assay: Stomach toxicity against fourth-instar larval stage of Mythimna separata (Oriental armyworm) in compound-pretreated corn leaves assessed as mortality at 25 mg/kg at 25+/-1 degC measured after 4 days
Mythimna separata [4] = assay: Stomach toxicity against fourth-instar larval stage of Mythimna separata (Oriental armyworm) in compound-pretreated corn leaves assessed as mortality at 2.5 mg/kg at 25+/-1 degC measured after 4 days
Mythimna separata [5] = assay: Stomach toxicity against fourth-instar larval stage of Mythimna separata (Oriental armyworm) in compound-pretreated corn leaves assessed as mortality at 5 mg/kg at 25+/-1 degC measured after 4 days
Mythimna separata [6] = assay: Stomach toxicity against fourth-instar larval stage of Mythimna separata (Oriental armyworm) in compound-pretreated corn leaves assessed as mortality at 100 mg/kg at 25+/-1 degC measured after 4 days
Helicoverpa armigera = assay: Contact toxicity against fourth-instar larval stage of Helicoverpa armigeraassessed as mortality at 25 +/-1 degC applied topically on the thoracic tergite measured per gm of larva after 48 hr
Outline: (§1)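 Fourth-instar larvae of tobacco cutworm, Asian corn borer and cotton bollworm were used. Compounds in acetone at five to seven concentrations; 1 µL applied to the thoracic tergite by automatic microapplicator. Acetone-only control. Usually 40 insects per dose, four replicates, kept under rearing conditions at 25 ± 1 °C. Mortality at 48 h gave LD50; ratios use reference LD50 over test LD50.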

Ostrinia furnacalis = assay: Contact toxicity against fourth-instar larval stage of Ostrinia furnacalis (Asian corn borer) assessed as mortality at 25 +/-1 degC applied topically on the thoracic tergite measured per gm of larva after 48 hr; outline: as §1
Mythimna separata [7] = assay: Toxic ratio of RH-5992 LD90 to compound LD90 for fourth-instar larval stage of Mythimna separata (Oriental armyworm) measured after 96 hr
Outline: (§2)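 Oriental armyworm fourth-instar larvae each received 0.306 µL of acetone dilution at varying concentrations on the thoracic tergite via platinum loop. Acetone-only control. Larvae were returned to rearing conditions at 25 ± 1 °C and mortality was scored 96 h after treatment. LD50 and LD90 were derived from triplicate treatments; ratios use reference over test values.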

Spodoptera litura = assay: Contact toxicity against fourth-instar larval stage of Spodoptera litura assessed as mortality at 25 +/-1 degC applied topically on the thoracic tergite measured per gm of larva after 48 hr; outline: as §1
Spodoptera exigua [8] = assay: Toxic ratio of RH-5992 LC50 to compound LC50 for third-instar larval stage of Spodoptera exigua measured after 3 days by leaf-dip method
Spodoptera exigua [9] = assay: Toxic ratio of RH-5992 LC90 to compound LC90 for third-instar larval stage of Spodoptera exigua measured after 3 days by leaf-dip method
Spodoptera exigua [10] = assay: Stomach toxicity against third-instar larval stage of Spodoptera exigua in cabbage leaves assessed as mortality at 25 +/-1 degC treated for 3 secs before larval infestation measured after 3 days by leaf-dip method; details: for LC50: Spodoptera exigua, Instar larval stage, 72 h
Outline: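 Leaf-dip assay: fresh cabbage leaf discs (5 cm × 3 cm) were dipped 3 s in test solution and air-dried, then placed singly in boxes with five third-instar beet armyworm larvae per disc. Water- and acetone-treated leaves served as controls. Held at 25 ± 1 °C; percentage mortality was read 3 days after treatment, in triplicate.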

Mythimna separata [11] = assay: Toxic ratio of RH-5992 LD50 to compound LD50 for fourth-instar larval stage of Mythimna separata (Oriental armyworm) measured after 96 hr; outline: as §2
Mythimna separata [12] = assay: Contact toxicity against fourth-instar larval stage of Mythimna separata (Oriental armyworm) assessed as mortality at 25 +/-1 degC applied topically on the thoracic tergite measured per larva after 96 hr; outline: as §2

| SMILES | mortality at 10 mg/kg (Mythimna separata [1]) [%] | mortality at 50 mg/kg (Mythimna separata [2]) [%] | mortality at 25 mg/kg (Mythimna separata [3]) [%] | mortality at 2.5 mg/kg (Mythimna separata [4]) [%] | mortality at 5 mg/kg (Mythimna separata [5]) [%] | further results |
| --- | --- | --- | --- | --- | --- | --- |
| COSN(C(=O)c1ccccc1)N(C(=O)c1ccccc1)C(C)(C)C | 0 | 100 | 100 |  |  |  |
| CCc1ccc(C(=O)N(SOC(C)(C)CC)N(C(=O)c2cc(C)cc(C)c2)C(C)(C)C)cc1 |  |  |  | 70 | 80 |  |
| CCCCCOSN(C(=O)c1ccc(CC)cc1)N(C(=O)c1cc(C)cc(C)c1)C(C)(C)C |  |  |  | 100 | 100 |  |
| CCCOSN(C(=O)c1ccccc1)N(C(=O)c1ccccc1)C(C)(C)C | 10 | 90 | 50 |  |  |  |
| CC(C)(C)OSN(C(=O)c1ccccc1)N(C(=O)c1ccccc1)C(C)(C)C | 10 | 100 | 100 |  |  |  |
| CCc1ccc(C(=O)N(SOC(C)C)N(C(=O)c2cc(C)cc(C)c2)C(C)(C)C)cc1 | 100 | 100 | 100 | 50 | 100 |  |
| CCc1ccc(C(=O)N(SOCC(F)(F)F)N(C(=O)c2cc(C)cc(C)c2)C(C)(C)C)cc1 |  |  |  | 90 | 100 |  |
| CC(C)(C)N(NC(=O)c1ccccc1)C(=O)c1ccccc1 [RH-5849] | 0 | 100 | 70 |  |  |  |
| CCc1ccc(C(=O)N(SOCCF)N(C(=O)c2cc(C)cc(C)c2)C(C)(C)C)cc1 |  |  |  | 70 | 100 |  |
| CCc1ccc(C(=O)N(SOC(C)(C)C)N(C(=O)c2cc(C)cc(C)c2)C(C)(C)C)cc1 | 100 | 100 | 100 | 60 | 70 |  |
| CCOSN(C(=O)c1ccc(CC)cc1)N(C(=O)c1cc(C)cc(C)c1)C(C)(C)C | 100 | 100 | 100 | 70 | 100 |  |
| CCc1ccc(C(=O)N(SOCCOC)N(C(=O)c2cc(C)cc(C)c2)C(C)(C)C)cc1 |  |  |  | 70 | 90 |  |
| Cc1cc(C)cc(C(=O)N(NC(=O)c2ccc3c(c2C)OC(C)C3)C(C)(C)C)c1 (stereo not drawn) [FUXIAN] |  |  |  | 90 | 100 |  |
| CC(C)OSN(C(=O)c1ccccc1)N(C(=O)c1ccccc1)C(C)(C)C | 10 | 100 | 100 |  |  |  |
| CCc1ccc(C(=O)N(SOCC(C)C)N(C(=O)c2cc(C)cc(C)c2)C(C)(C)C)cc1 |  |  |  | 80 | 100 |  |
| CCCCOSN(C(=O)c1ccc(CC)cc1)N(C(=O)c1cc(C)cc(C)c1)C(C)(C)C | 100 | 100 | 100 | 90 | 100 |  |
| CCOSN(C(=O)c1ccccc1)N(C(=O)c1ccccc1)C(C)(C)C |  | 85 | 0 |  |  | mortality at 100 mg/kg (Mythimna separata [6]): 100% |
| CCc1ccc(C(=O)N(SOC)N(C(=O)c2cc(C)cc(C)c2)C(C)(C)C)cc1 | 100 |  | 100 | 100 | 100 | LD50 (Helicoverpa armigera): 73.907 µg; LD50 (Ostrinia furnacalis): 44.961 µg; Ratio (Mythimna separata [7]): 154; LD50 (Spodoptera litura): 16.061 µg; RatioLC50 (Spodoptera exigua [8]): 3.4; Ratio (Spodoptera exigua [9]): 5.1; LC90 (Spodoptera exigua [10]): 524.29 µg/mL (≈ 1260 µM); LC50 (Spodoptera exigua [10]): 24.4 µg/mL (≈ 58.7 µM); Ratio (Mythimna separata [11]): 141; LD50 (Mythimna separata [12]): 0.0195 µg; LD90 (Mythimna separata [12]): 0.0479 µg |
| CCCOSN(C(=O)c1ccc(CC)cc1)N(C(=O)c1cc(C)cc(C)c1)C(C)(C)C | 100 | 100 | 100 | 80 | 90 |  |
| CCc1ccc(C(=O)NN(C(=O)c2cc(C)cc(C)c2)C(C)(C)C)cc1 [TEBUFENOZIDE] | 100 |  |  | 55 | 95 | LD50 (Helicoverpa armigera): 1311.9 µg; LD50 (Ostrinia furnacalis): 59.414 µg; Ratio (Mythimna separata [7]): 100; LD50 (Spodoptera litura): 527.12 µg; RatioLC50 (Spodoptera exigua [8]): 1; Ratio (Spodoptera exigua [9]): 1; LC90 (Spodoptera exigua [10]): 2648.6 µg/mL (≈ 7510 µM); LC50 (Spodoptera exigua [10]): 83.4 µg/mL (≈ 237 µM); Ratio (Mythimna separata [11]): 100; LD50 (Mythimna separata [12]): 0.0275 µg; LD90 (Mythimna separata [12]): 0.0739 µg |
| CCc1ccc(C(=O)N(SOCCc2ccccc2)N(C(=O)c2cc(C)cc(C)c2)C(C)(C)C)cc1 |  |  |  | 50 | 90 |  |
| CCOCCOSN(C(=O)c1ccc(CC)cc1)N(C(=O)c1cc(C)cc(C)c1)C(C)(C)C |  |  |  | 90 | 100 |  |
| COSN(C(=O)c1ccc2c(c1C)OC(C)C2)N(C(=O)c1cc(C)cc(C)c1)C(C)(C)C (stereo not drawn) |  |  |  | 80 |  |  |
| CCc1ccc(C(=O)N(SOCc2ccccc2)N(C(=O)c2cc(C)cc(C)c2)C(C)(C)C)cc1 |  |  |  | 70 | 90 |  |
